XiGFP reactiv: reactivates the inactive X chromosome in mouse fibroblasts. XiGFP mouse fibroblasts, % GFP-positive cells imaging, 3 d; cells co-treated with 5-aza-dC sensitizer; scaled so ellipticine positive control = 100%. activation, % at 7.58 µM. 360,000 compounds, 0.055% hits. AID 743238;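 active means mean normalized replicate activation at least 10% and every replicate at or above 10%; inconclusive means only one of the two criteria met; inactive means mean below 10% and not all replicates reach 10%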;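 further: 0% = median of on-plate neutral control wells and 100% = ellipticine 6 µM median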
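System: 68-5-11 XiGFP fibroblast line; Timing: 3 days compound exposure; Compound dosing: one concentration, pinned; Benchmarks: positive control ellipticine, 6 µM final; Buffer or medium: DMEM containing 5-aza-dC.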
FN deposit inh: fibronectin deposition inhibition. inhibition, % at 12.6 µM. 350,000 compounds, 0.086% hits. AH1F fibroblasts, Alexa488-fibronectin deposition fluorescence, overnight;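 active means mean inhibition across replicates of 30% or more, regardless of how many single replicates reach that level; inconclusive means mean under 30% yet at least half of replicates reach 30%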;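 further: positive control wells lacked labelled fibronectin entirely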
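Schedule: 1 h cell adhesion before compound, then overnight fibronectin incubation; test system: AH1F fibroblast monolayer depositing Alexa488-labelled fibronectin into matrix; quantity: 10000 AH1F cells per well; probe or stimulus: fluorescent fibronectin at 24 nM final; signal: fluorescence, ex 485 nm, em 525 nm; evaluation: percent inhibition as loss of matrix-bound fibronectin fluorescence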
TROY signal inh: inhibitors of TROY-dependent NF-kB signaling | Q293 LMP1-TROYcd NF-kB luciferase reporter, 4 h | 360,000 compounds, 0.98% hits | inhibition, % at 10 µM;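 active means compounds whose plate-normalised and pattern-corrected inhibition of the luciferase reporter signal at the single screening dose is 50% or more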
EWS-Fli block: inhibitors of EWS/Fli oncoprotein transcriptional activity; inhibition, % at 12.6 µM; 350,000 compounds, 0.67% hits; A673 NR0B1-luciferase reporter, viability-normalised;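 active means mean inhibition of at least 50% after viability correction, with every replicate also passing that limit; inconclusive means mean reaches 50% but only one of two replicates passes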;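 further: firefly luciferase signal divided by Alamar Blue viability fluorescence both relative to DMSO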
TWEAK Fn14 block: blocks TWEAK-Fn14 interaction in a reporter cell assay; TWEAK-stimulated Fn14 reporter cells, luciferase luminescence, 8 h; AID 1159606; inhibition, % at 10 µM; 360,000 compounds, 2% hits; in the data active means inhibition above about 50%
LGR2 antag: blocks bursicon-induced cAMP signaling via Drosophila LGR2 | HEK293 LGR2, CRE-luciferase, bursicon-stimulated, 4 h | inhibition, % at 9.99 µM | 380,000 compounds, 0.35% hits;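 active means drop in luminescence signal, shown as inhibition above about 50% in the replicate tests, limit read from the data, passing the limit was not always enough; inconclusive means probably only some replicates passing the limit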;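 further: agonist challenge used bursicon conditioned medium at about half maximal strength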
The depositor's hits bear a star; ? = inconclusive; . = not tested or not shown; ! = not active in a repeat. Only some compounds are listed: those with a hit (about 2.3% of all), similar ones and a draw of the others.

SMILES	XiGFP reactiv	FN deposit inh	TROY signal inh	EWS-Fli block	TWEAK Fn14 block	LGR2 antag
C[C@@H]1CN([C@@H](C)CO)C(=O)c2cccc(NS(=O)(=O)c3ccccc3)c2O[C@@H]1CN(C)S(=O)(=O)c1cccs1	-1	.	.	44	.	-7
Cc1cc(C)c(O)c(-c2cc(C(=O)Nc3ccc(S(=O)(=O)N4CCOCC4)cc3)[nH]n2)c1	.	7	70*	.	63*	.
O=C(NCCCl)NNc1c(Cl)cc(Cl)cc1Cl	0	6	72*	-70	51*	4
CC(C)NC(=O)N1CC2(C1)[C@@H](c1ccccc1)[C@H](CO)N2C(=O)C1CCCCC1	0	.	.	3	.	24
Cc1ccc(-n2c(O)c(/C=N/Nc3ccc(S(=O)(=O)N4CCOCC4)cc3[N+](=O)[O-])c3ccccc3c2=O)c(C)c1	0	-7	42	15	82*	45
O=C(NCCN1CCCCC1)[C@@H]1[C@@H](CO)[C@@H]2Cn3c(cccc3=O)[C@@H]2N1C(=O)C1CC1	0	.	.	-4	.	2
COc1cc(CNCc2ccccc2Cl)ccc1OCC(=O)NC1CCCCC1	0	2	4	.	86*	-9
Cc1cccc(S(=O)(=O)N2[C@@H]3CNC[C@H]2C3c2ccc(-c3ccncc3)cc2)c1 (stereo partly specified)	0	4	.	65*!	.	-9
CNC[C@@H]1OCCCC[C@H](C)Oc2ccc(N)cc2C(=O)N([C@@H](C)CO)C[C@H]1C	.	.	.	-6	.	.
COc1cc(-c2nc(-c3ccc4c(c3)-c3ccccc3S4(=O)=O)c(-c3ccccc3)[nH]2)cc(OC)c1O	.	28	-9	.	59*	.
CC(=O)Nc1ccc2c(c1)C(=O)N(C)C[C@@H](C)[C@@H](CN(C)C)O2	0	-1	.	.	.	.
CN(C)S(=O)(=O)c1cccc(-c2cn3cc(Cl)ccc3n2)c1	.	.	-61	.	-25	.
C[C@@H]1CCCCO[C@H](CN(C)Cc2ccc(C(F)(F)F)cc2)[C@H](C)CN([C@@H](C)CO)C(=O)c2cc(NC(=O)c3ccccc3)ccc2O1	0	14	.	64*	.	-4
COc1ccc2c3c([nH]c2c1)[C@H](CO)N(C(=O)NC1CCCC1)CC31CCN(C(=O)Nc2cccc(F)c2)CC1	0	.	.	13	.	6
Cc1ccc(S(=O)(=O)N(C)C[C@H]2Oc3ccc(NS(=O)(=O)c4ccccc4)cc3CC(=O)N([C@H](C)CO)C[C@@H]2C)cc1	0	.	.	8	.	-9
COC(=O)c1cccc(NC(=O)Nc2ccc(Cl)cc2)c1	0	-1	-19	75*	-3	-13
Cc1ccnc(NC(=O)Nc2cccc(F)c2)c1	.	-12	-19	.	66*	.
FC(F)(F)c1nc(-c2ccncc2)ncc1-c1nnnn1-c1ccccc1	.	-4	-7	.	5	.
CCN(CC)C(=O)c1cccc(-c2csc(C(O)c3ccc(OC)cc3)n2)c1 (stereo unspecified)	0	-3	21	-2	20	2
CC(C)(C)c1ccc(-c2cc(C(=O)NNC(=O)Nc3ccccc3)c3ccccc3n2)cc1	.	-7	-45	.	10	.
Cc1ccc(S(=O)(=O)N(C)C[C@@H]2OCCCC[C@H](C)Oc3ccc(NC(=O)C4CCCCC4)cc3C(=O)N([C@@H](C)CO)C[C@H]2C)cc1	0	.	.	1	.	-1
Cc1c([N+](=O)[O-])cnc(Sc2ccccc2)c1[N+](=O)[O-]	0	3	63*	2	84*	?
CN1C(=O)c2cc(NC(=O)Cc3cccs3)ccc2OC[C@@H]2O[C@@H](CC(=O)NCc3ccc(-c4ccccc4)cc3)CC[C@H]21	.	.	.	71*	.	.
COc1ccccc1-c1cnc2c(c1)C(=O)N([C@H](C)CO)C[C@H](C)[C@H](CN(C)C(=O)c1ccncc1)O2	-1	.	.	0	.	2
C=CCNc1nc(NCCOC)c2sc(-c3ccccc3)cc2n1	0	.	-25	-5	-16	-25
SMILES	XiGFP reactiv	FN deposit inh	TROY signal inh	EWS-Fli block	TWEAK Fn14 block	LGR2 antag
O=C(Nc1nnc(CCS(=O)(=O)c2ccc(Br)cc2)s1)c1ccc([N+](=O)[O-])cc1	.	0	-20	.	51*	.
Cc1ccc(-c2nc(C)c(C(=O)O)s2)cc1	0	-10	-17	-124	63*	?
COc1ccc(NC(=O)Nc2ccc3c(c2)C(=O)N([C@H](C)CO)C[C@H](C)[C@@H](CN(C)C(=O)Nc2ccc(F)cc2)O3)cc1	-1	.	.	-14	.	14
COc1ccccc1-c1ccc2c(c1)[C@H]1[C@H](CCN1C(=O)CN1CCOCC1)[C@H](CO)N2C	0	-16	.	-54	.	-8
O=C(OCCN1C(=O)c2ccccc2C1=O)c1cc(S(=O)(=O)N2CCOCC2)ccc1Cl	.	.	-9	.	26	-24
Cc1ccccc1C(=O)Nc1ccc2c(c1)OCCO2	0	-8	-12	16	58*	?
CC(=O)NCCNC(=O)c1ccc(CSc2nc3ccccc3s2)cc1	0	.	69*	.	85*	67*
COc1ccc(C2=NOC(COc3ccc4c(C)cc(=O)oc4c3)C2)c(OC)c1 (stereo unspecified)	0	5	-11	56*	-2	.
COc1ccc(-c2nn(-c3ccccc3)cc2/C=N/N2C(=O)CSC2=S)cc1	.	-3	-33	.	62*	.
CCOC(=O)N1CCC2(CC1)CC(=O)c1cc(O)ccc1O2	.	.	-7	.	64*	.
C[C@H](CO)N1C[C@H](C)[C@H](CN(C)Cc2ccc(C(F)(F)F)cc2)Oc2ccc(NC(=O)NC3CCCCC3)cc2CC1=O	0	-12	.	5	.	-8
C[C@@H]1CN([C@H](C)CO)S(=O)(=O)c2ccc(-c3ccccc3)cc2O[C@H]1CN(C)C	-1	.	.	8	.	-5
CC1=NN(c2ccccc2)C(c2ccco2)C1 (stereo unspecified)	0	17	-6	-10	-11	10
Cc1ccc(-c2nsc3c(N4CCC(C(N)=O)CC4)ncnc23)cc1	.	-4	45	.	59*	.
Brc1cc2c(cc1/C=N/Nc1nc3ccccc3s1)OCO2	.	.	79*	.	57*	-116
Clc1cncc(Cl)c1N/N=C/c1ccncc1	0	8	63*	-8	59*	22
